Measured values collected from several papers.
Compare with care: the assays were run in different laboratories.
HDAC6: Protein deacetylase HDAC6 (HDAC6, Homo sapiens, UniProt Q9UBN7)
TNK1: Non-receptor tyrosine-protein kinase TNK1 (TNK1, Homo sapiens, UniProt Q13470)

SMILES	target	assay	setting	endpoint	value
Cc1c(OS(=O)(=O)Oc2ccc(Oc3ccccc3)cc2)cccc1C(=O)NO	HDAC6	enzyme activity, inhibitor, fluorescence	10 µM	inhibition	27%
Cc1cc([C@@H](C)Nc2ccccc2C(=O)O)c2nc(N3CCC(F)(F)CC3)c(C#N)c(=O)n2c1	Serine/threonine-protein kinase PAK 2 (PAK2, Homo sapiens, UniProt Q13177)	binding, competition with immobilised ligand	1 µM	remaining binding	100%
C=CC(=O)N1C[C@@H](n2nc(C#Cc3c(F)cc4c(ncn4C4CC4)c3F)c(C(N)=O)c2NC)C[C@@H]1COC	TNK1	enzyme activity, inhibitor, mobility shift	1 µM	inhibition	89.5%
Cc1ncsc1-c1ccc(CNC(=O)[C@@H]2C[C@@H](O)CN2C(=O)[C@@H](NC(=O)CCCCCCCCNC(=O)CN2CCN(C(=O)c3ccc(Nc4nc(C5CC5)cn5c(-c6cn[nH]c6)cnc45)c(F)c3)CC2)C(C)(C)C)cc1	TNK1	cell-free assay, competition with immobilised ligand	1 µM	inhibition	> 65%
COc1cc(-c2cncc3c2CN(C)Cc2cc(N4CCNCC4)ccc2-3)cc(OC)c1OC	Death-associated protein kinase 1 (DAPK1, Homo sapiens, UniProt P53355)	enzyme activity, inhibitor	1 µM	remaining activity	101%
Cc1cc(NC(=O)c2cccc(NC(=O)/C=C/CN(C)C)c2)ccc1Nc1nccc(-c2cccnc2)n1	TNK1	binding, competition with immobilised ligand	1 µM	remaining binding	57%
Cc1c(OS(=O)(=O)Oc2ccc(C(C)(C)C)cc2)cccc1C(=O)NO	HDAC6	enzyme activity, inhibitor, fluorescence	10 µM	inhibition	30%
CCc1nn(C)c2nc(-c3ccc(C(=O)O)cc3)nc(NCc3ccc(F)cc3)c12	3',5'-cyclic-AMP phosphodiesterase 4D (PDE4D, Homo sapiens, UniProt Q08499)	enzyme activity, inhibitor, radiometric	10 µM	inhibition	42.1%
Cc1cc(OS(=O)(=O)Oc2cccc(C(C)C)c2)cc(C(=O)NO)c1	HDAC6	enzyme activity, inhibitor, fluorescence	10 µM	inhibition	58%
CNc1ncc2c(/C=C/C(=O)N3CCC(OC)CC3)nn(Cc3cccc(C(F)(F)F)c3)c2n1	Dual specificity protein kinase TTK (TTK, Homo sapiens, UniProt P33981)	enzyme activity, inhibitor, radiometric	1 µM	remaining activity	105%
Cc1c(OS(=O)(=O)Oc2ccc(-n3ccnc3)cc2)cccc1C(=O)NO	HDAC6	enzyme activity, inhibitor, fluorescence	10 µM	inhibition	46%
C=CC(=O)N1CCC(COCC(=O)N2CCN(c3nc(-c4cnc(N)nc4C(F)F)nc(N4CCOC[C@@H]4C)n3)CC2)CC1	Serine/threonine-protein kinase MAK (MAK, Homo sapiens, UniProt P20794)	binding, competition with immobilised ligand	1 µM	remaining binding	100%
